Assay [1] can be described thus: Cytotoxicity against human MIAPaCa2 cells after 24 hrs by MTT assay. In kind it is functional, cell-based. The note with it: MIA PaCa-2, 24 h. (In general: Tetrazolium dyes change colour on reduction, which living cells bring about.)
In the next assay the test system is MIA PaCa-2. The assay can be described thus: Cytotoxicity against human MIAPaCa2 cells up to 30 uM after 24 hrs by MTT assay. In kind it is functional, cell-based.
A further assay has as its target mTORC1 (Homo sapiens) (UniProt P42345+Q8N122+Q9BVC4). The note with it: HeLa, 100 nM.
Assay [2] can be described thus: Cytotoxicity against human SKOV3 cells by SRB method. The format is functional. The following applies: SK-OV-3. In a few lines: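 SRB assay in SK-OV-3 cells; percent cell growth per Boyd et al.; GI50, TGI and LC50 fitted from dose–response curves of percent growth; mean ± SE, n = 3 or 4 independent experiments.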
A short description of assay [3]: Cytotoxicity against human P-gp expressing SKOV3-M6/6 cells by SRB assay. In kind it is functional. In a few lines: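 SRB assay in SK-OV-3/MDR-1-6/6 cells, a single-cell clone of SKOV-3/MDR1 (P-gp). Percent cell growth follows Boyd et al. GI50 was derived from dose–response curves of percent growth. Results are mean ± SE of n = 3 or 4 independent experiments. Relative resistance is calculated against parental SK-OV-3.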
Background: The SRB assay estimates cell density from bound dye.

The subject of another assay is SK-OV-3. The assay can be described thus: Resistance ratio of GI50 for human P-gp expressing SKOV3-M6/6 cells to GI50 for human SKOV3 cells. In kind it is functional. In a few lines: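 SRB assay in SK-OV-3 and its P-gp/MDR1 single-cell clone SK-OV-3/MDR-1-6/6; GI50 from percent growth dose–response curves, n = 3 or 4 independent experiments; relative resistance taken as ratio of GI50 in the MDR line to parental.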

SMILES strings stand for the structures. The source made the active and inactive calls. No cut-off for these calls is given here.

Sequence of mTORC1 (Homo sapiens) (Q8N122 whole entry, looked up, other chains not shown): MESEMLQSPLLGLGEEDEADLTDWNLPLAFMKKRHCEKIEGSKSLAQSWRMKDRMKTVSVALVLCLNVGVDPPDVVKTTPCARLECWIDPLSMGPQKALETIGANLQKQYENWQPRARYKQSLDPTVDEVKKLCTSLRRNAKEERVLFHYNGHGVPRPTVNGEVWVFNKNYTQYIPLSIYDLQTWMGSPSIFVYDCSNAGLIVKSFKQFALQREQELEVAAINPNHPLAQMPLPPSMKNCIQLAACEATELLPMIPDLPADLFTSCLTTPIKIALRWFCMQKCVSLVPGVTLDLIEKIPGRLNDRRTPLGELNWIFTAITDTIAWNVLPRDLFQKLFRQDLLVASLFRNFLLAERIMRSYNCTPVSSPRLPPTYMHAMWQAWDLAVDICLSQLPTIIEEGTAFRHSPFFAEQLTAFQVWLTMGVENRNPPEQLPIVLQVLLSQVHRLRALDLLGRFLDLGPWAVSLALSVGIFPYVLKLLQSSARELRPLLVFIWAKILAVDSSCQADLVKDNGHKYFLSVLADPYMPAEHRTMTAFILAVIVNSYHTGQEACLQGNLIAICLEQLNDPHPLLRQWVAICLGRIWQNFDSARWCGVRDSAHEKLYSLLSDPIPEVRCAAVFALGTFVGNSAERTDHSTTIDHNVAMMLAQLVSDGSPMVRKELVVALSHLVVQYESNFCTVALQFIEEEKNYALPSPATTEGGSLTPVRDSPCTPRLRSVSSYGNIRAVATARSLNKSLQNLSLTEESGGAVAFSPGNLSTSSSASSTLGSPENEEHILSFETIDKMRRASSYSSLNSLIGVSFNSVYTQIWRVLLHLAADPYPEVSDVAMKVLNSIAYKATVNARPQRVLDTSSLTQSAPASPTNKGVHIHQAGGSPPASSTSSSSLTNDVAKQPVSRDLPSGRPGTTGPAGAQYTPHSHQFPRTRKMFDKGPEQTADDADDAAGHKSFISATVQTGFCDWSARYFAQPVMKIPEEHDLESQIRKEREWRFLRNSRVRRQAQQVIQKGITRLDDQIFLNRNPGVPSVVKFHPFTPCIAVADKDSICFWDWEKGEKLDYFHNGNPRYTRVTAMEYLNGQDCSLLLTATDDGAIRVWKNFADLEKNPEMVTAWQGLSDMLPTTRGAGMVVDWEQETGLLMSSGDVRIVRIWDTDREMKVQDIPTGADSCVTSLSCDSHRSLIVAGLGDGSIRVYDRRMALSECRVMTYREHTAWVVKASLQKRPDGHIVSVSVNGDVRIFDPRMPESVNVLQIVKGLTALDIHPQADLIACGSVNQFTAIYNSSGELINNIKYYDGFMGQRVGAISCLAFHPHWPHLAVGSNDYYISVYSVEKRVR
Sequence of mTORC1 (Homo sapiens) (Q9BVC4 whole entry, looked up, other chains not shown): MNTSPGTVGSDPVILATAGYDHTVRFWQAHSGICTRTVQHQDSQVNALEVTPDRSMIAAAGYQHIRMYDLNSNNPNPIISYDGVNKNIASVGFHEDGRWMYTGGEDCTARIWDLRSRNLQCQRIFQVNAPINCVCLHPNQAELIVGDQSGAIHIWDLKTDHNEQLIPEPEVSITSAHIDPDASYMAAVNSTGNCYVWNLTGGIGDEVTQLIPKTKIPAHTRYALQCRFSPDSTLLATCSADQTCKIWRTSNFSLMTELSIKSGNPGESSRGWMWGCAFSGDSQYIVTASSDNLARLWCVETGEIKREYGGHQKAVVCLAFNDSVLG

As for `CC(C)[C@@]12SS[C@]3(C(=O)N1C)[C@@H](O)[C@]1(C45c6ccccc6N[C@H]4N4C(=O)[C@]6(CO)SSSS[C@]4(C(=O)N6C)[C@H]5O)c4ccccc4N[C@@H]1N3C2=O` (stereo not given in full), it took 43.1 nM to reach half-maximal inhibition in assay [1] (IC50).

As to `CS[C@@]1(C(C)C)C(=O)N2[C@H]3Nc4ccccc4[C@@]3(C34c5ccccc5N[C@H]3N3C(=O)[C@@](CO)(SC)N(C)C(=O)[C@]3(SC)[C@H]4O)[C@H](O)[C@]2(SC)C(=O)N1C` (stereo not given in full), the outcome with MIA PaCa-2 was inactive.

Turning to `CO[C@H]1C[C@@H]2CC[C@@H](C)[C@@](O)(O2)C(=O)C(=O)N2CCCC[C@H]2C(=O)O[C@H]([C@H](C)C[C@@H]2CC[C@@H](O)[C@H](OC)C2)CC(=O)[C@H](C)/C=C(\C)[C@@H](O)[C@@H](OC)C(=O)[C@H](C)C[C@H](C)/C=C/C=C/C=C/1C`, the inhibition entry at mTORC1 (Homo sapiens) was “Active”.

Consider `CC(=O)O[C@H]1C(=O)[C@@]2(C)[C@H]([C@H](OC(=O)c3ccccc3)[C@]3(O)C[C@H](OC(=O)[C@H](O)[C@@H](NC(=O)c4ccccc4)c4ccccc4)C(C)=C1C3(C)C)[C@]1(OC(C)=O)CO[C@@H]1C[C@@H]2O` [PACLITAXEL], for which the 50% growth inhibitory concentration (GI50) (as a rule, the concentration giving 50% growth inhibition) in assay [2] was determined as 4.7 nM; in assay [3], 600 nM. Moreover, the Ratio in the assay with SK-OV-3 was 127.

Take `CC(C)[C@@]12SS[C@]3(C(=O)N1C)[C@@H](O)[C@]1(C45c6ccccc6N[C@H]4N4C(=O)[C@]6(CO)SS[C@]4(C(=O)N6C)[C@H]5O)c4ccccc4N[C@@H]1N3C2=O` (stereo not given in full): in assay [1], the IC50 (in general, the concentration that inhibits the measured activity by half) was determined as 33.6 nM.

As to `CS[C@@]1(C(C)C)C(=O)N2[C@H]3Nc4ccccc4[C@@]3(C34c5ccccc5N(C)[C@H]3N3C(=O)[C@@](CO)(SC)N(C)C(=O)[C@]3(SC)[C@H]4O)[C@H](O)[C@]2(SC)C(=O)N1C` (stereo not given in full), in the assay with MIA PaCa-2, the outcome was inactive.

Turning to `CS[C@@]1(C(C)C)C(=O)N2[C@H]3N(C)c4ccccc4[C@@]3(C34c5ccccc5N[C@H]3N3C(=O)[C@@](CO)(SC)N(C)C(=O)[C@]3(SC)[C@H]4O)[C@H](O)[C@]2(SC)C(=O)N1C` (stereo not given in full), the outcome in the assay with MIA PaCa-2 was inactive.

As for `CC(C)[C@@]12SS[C@]3(C(=O)N1C)[C@@H](O)[C@]1(C45c6ccccc6N[C@H]4N4C(=O)[C@@]6(CO)SSSS[C@@]4(C(=O)N6C)[C@H]5O)c4ccccc4N[C@@H]1N3C2=O` (stereo not given in full), half-maximal inhibition in assay [1] (IC50) was put at 9.1 nM.

These data come from ChEMBL document CHEMBL3351594, “Cytotoxic dimeric epipolythiodiketopiperazines from the ascomycetous fungus Preussia typharum” (J Nat Prod, 2014).
